From ChEMBL document CHEMBL1145518, “Potent immune-modulating and anticancer effects of NKT cell stimulatory glycolipids” (2007)
The source made the active and inactive calls. No cut-off for these calls is given here.

Assays:
[1] = Induction of IFN-gamma secretion in human CD161+ CD3+ NKT cells at 10 ug/ml after 18 hrs relative to basal level; assay type: functional
Procedure, shortened: (§1)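 Human Vα24i NKT cell lines were expanded for 10 days on irradiated (3,000 rad) autologous immature DCs with 10 units/ml IL-2. The cells (1 × 10^5) were cocultured with 5 × 10^4 irradiated immature CD14+ DCs plus glycolipid at 10 μg/ml. Supernatants were collected at 18 h and read on a 22-plex Luminex bead panel. Triplicates, mean ± SD.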

[2] = Induction of IL2 secretion in human CD161+ CD3+ NKT cells at 10 ug/ml after 18 hrs relative to basal level; assay type: functional; procedure, shortened: as §1
[3] = Induction of IL12p70 secretion in human CD161+ CD3+ NKT cells at 10 ug/ml after 18 hrs relative to basal level; assay type: functional; procedure, shortened: as §1
[4] = Induction of IL12p40 secretion in human CD161+ CD3+ NKT cells at 10 ug/ml after 18 hrs relative to basal level; assay type: functional; procedure, shortened: as §1
[5] = Induction of RANTES secretion in human CD161+ CD3+ NKT cells at 10 ug/ml after 18 hrs relative to basal level; assay type: functional; procedure, shortened: as §1
[6] = Induction of MIPalpha secretion in human CD161+ CD3+ NKT cells at 10 ug/ml after 18 hrs relative to basal level; assay type: functional; procedure, shortened: as §1
[7] = Induction of MCP1 secretion in human CD161+ CD3+ NKT cells at 10 ug/ml after 18 hrs relative to basal level; assay type: functional; procedure, shortened: as §1
[8] = Induction of IL8 secretion in human CD161+ CD3+ NKT cells at 10 ug/ml after 18 hrs relative to basal level; assay type: functional; procedure, shortened: as §1
[9] = Induction of TNFalpha secretion in human CD161+ CD3+ NKT cells at 10 ug/ml after 18 hrs relative to basal level; assay type: functional; procedure, shortened: as §1
[10] = Induction of IL3 secretion in human CD161+ CD3+ NKT cells at 10 ug/ml after 18 hrs relative to basal level; assay type: functional; procedure, shortened: as §1
[11] = Induction of GM-CSF secretion in human CD161+ CD3+ NKT cells at 10 ug/ml after 18 hrs relative to basal level; assay type: functional; procedure, shortened: as §1
[12] = Induction of IL15 secretion in human CD161+ CD3+ NKT cells at 10 ug/ml after 18 hrs relative to basal level; assay type: functional; procedure, shortened: as §1
[13] = Induction of IL4 secretion in human CD161+ CD3+ NKT cells at 10 ug/ml after 18 hrs relative to basal level; assay type: functional; procedure, shortened: as §1
[14] = Induction of IL6 secretion in human CD161+ CD3+ NKT cells at 10 ug/ml after 18 hrs relative to basal level; assay type: functional; procedure, shortened: as §1
[15] = Induction of IL10 secretion in human CD161+ CD3+ NKT cells at 10 ug/ml after 18 hrs relative to basal level; assay type: functional; procedure, shortened: as §1
[16] = Induction of IL13 secretion in human CD161+ CD3+ NKT cells at 10 ug/ml after 18 hrs relative to basal level; assay type: functional; procedure, shortened: as §1
[17] = test system: NKT; experiment: Stimulation of cell expansion of human invariant CD161+/ Valpha24+/ CD56+/ CD3+ NKT cells by flow cytometry method; assay type: functional, cell-based
Procedure, shortened: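 CD56+ NK/NKT mixtures (2 × 10^6) were isolated from human leukopaks with anti-CD56 microbeads. They were cocultured with 4 × 10^5 autologous immature CD14+ DCs pulsed with glycolipid at 3 μg/ml, or with 0.3% DMSO, on day 2 for 18 h. Suspension cells were then transferred and kept in 100 units/ml IL-2 with fresh medium every 3 days. On day 9, CD161+/Vα24TCR+ cells were gated by flow cytometry and total Vα24i NKT cells counted. Triplicates, mean ± SD.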

[18] = test system: TC1; experiment: Antitumor activity in TC1 cells xenografted C57BL/6 mouse assessed as suppression of tumor growth at 2 ug, iv; assay type: functional, cell-based
Procedure, shortened: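 C57BL/6 mice (n = 5/group) were inoculated i.v. with TC-1 lung cancer cells. They were then treated i.v. with 2 μg glycolipid per mouse, or 100 μl of 1% DMSO, twice weekly for 4 weeks. Kaplan–Meier survival and body weight were followed, with tumor-free mice as an additional control.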

[19] = test system: Mus musculus; experiment: Activation of B cells in BALB/c mouse at 2 ug, iv after 72 hrs by flow cytometry; assay type: functional, organism-based
[20] = test system: 4T1; experiment: Antitumor activity in mouse 4T1 cells xenografted BALB/c mouse assessed as suppression of tumor growth at 2 ug, iv; assay type: functional, cell-based
Procedure, shortened: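 BALB/c mice (n = 6) were inoculated s.c. with 4T1 breast cancer cells. From day 3 they were treated i.v. with glycolipid or vehicle twice weekly for 4 weeks. Tumor volume was recorded every 3 days for 1 month, and survival was monitored up to 54 days.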

[21] = test system: Mus musculus; experiment: Induction of IFN-gamma secretion in BALB/c mouse serum at 2 ug, iv after 18 hrs relative to control; assay type: functional
Procedure, shortened: (§2)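 BALB/c mice received an i.v. injection of 100 μl of glycolipid diluted to 20 μg/ml in saline from DMSO stock, with 1% DMSO as vehicle. Serum cytokines/chemokines were measured at 2 and 18 h after injection.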

[22] = test system: Mus musculus; experiment: Induction of IL1-beta secretion in BALB/c mouse serum at 2 ug, iv after 18 hrs relative to control; assay type: functional; procedure, shortened: as §2
[23] = test system: Mus musculus; experiment: Induction of IL2 secretion in BALB/c mouse serum at 2 ug, iv after 2 hrs relative to control; assay type: functional; procedure, shortened: as §2
[24] = test system: Mus musculus; experiment: Induction of IL12p70 secretion in BALB/c mouse serum at 2 ug, iv after 18 hrs relative to control; assay type: functional; procedure, shortened: as §2
[25] = test system: Mus musculus; experiment: Induction of IL12p40 secretion in BALB/c mouse serum at 2 ug, iv after 18 hrs relative to control; assay type: functional; procedure, shortened: as §2
[26] = test system: Mus musculus; experiment: Induction of RANTES secretion in BALB/c mouse serum at 2 ug, iv after 2 hrs relative to control; assay type: functional; procedure, shortened: as §2
[27] = test system: Mus musculus; experiment: Induction of MIPbeta secretion in BALB/c mouse serum at 2 ug, iv after 2 hrs relative to control; assay type: functional; procedure, shortened: as §2
[28] = test system: Mus musculus; experiment: Induction of MCP1 secretion in BALB/c mouse serum at 2 ug, iv after 2 hrs relative to control; assay type: functional; procedure, shortened: as §2
[29] = test system: Mus musculus; experiment: Induction of KC secretion in BALB/c mouse serum at 2 ug, iv after 2 hrs relative to control; assay type: functional; procedure, shortened: as §2
[30] = test system: Mus musculus; experiment: Induction of TNFalpha secretion in BALB/c mouse serum at 2 ug, iv after 18 hrs relative to control; assay type: functional; procedure, shortened: as §2
[31] = test system: Mus musculus; experiment: Induction of IL3 secretion in BALB/c mouse serum at 2 ug, iv after 2 hrs relative to control; assay type: functional; procedure, shortened: as §2
[32] = test system: Mus musculus; experiment: Induction of GM-CSF secretion in BALB/c mouse serum at 2 ug, iv after 2 hrs relative to control; assay type: functional; procedure, shortened: as §2
[33] = test system: Mus musculus; experiment: Induction of IL4 secretion in BALB/c mouse serum at 2 ug, iv after 2 hrs relative to control; assay type: functional; procedure, shortened: as §2
[34] = test system: Mus musculus; experiment: Induction of IL6 secretion in BALB/c mouse serum at 2 ug, iv after 2 hrs relative to control; assay type: functional; procedure, shortened: as §2
[35] = test system: Mus musculus; experiment: Induction of IL10 secretion in BALB/c mouse serum at 2 ug, iv after 18 hrs relative to control; assay type: functional; procedure, shortened: as §2
[36] = test system: Mus musculus; experiment: Induction of IL13 secretion in BALB/c mouse serum at 2 ug, iv after 2 hrs relative to control; assay type: functional; procedure, shortened: as §2

Row | SMILES | Activity [1] | Activity [2] | Activity [3] | Activity [4] | Activity [5] | Activity [6] | Activity [7] | Activity [8] | Activity [9] | Activity [10] | Activity [11] | Activity [12] | Activity [13] | Activity [14] | Activity [15] | Activity [16] | Activity [17] | Activity [18] | other results
1 | CCCCCCCCCCCCCC[C@@H](O)[C@@H](O)[C@H](CO[C@H]1O[C@H](CO)[C@H](O)[C@H](O)[C@H]1O)NC(=O)CCc1ccc(CC(C)C)cc1 | 1.9 | 1.3 | 1.8 | 1.8 | 1.3 | 2.8 | 0.9 | 5.5 | 1.9 | 1.9 | 3.8 | 2.2 | 2.2 | 2.1 | 2.2 | 1.4 | Active |  | 
2 | CCCCCCCCCCCCCC[C@@H](O)[C@@H](O)[C@H](CO[C@H]1O[C@H](CO)[C@H](O)[C@H](O)[C@H]1O)NC(=O)CCCCCc1ccccc1 | 4.6 | 5.9 | 3.3 | 2.4 | 1.8 | 3 | 1.3 | 2.2 | 8.7 | 4.1 | 5.6 | 2.6 | 3 | 2.7 | 2.4 | 2.6 | Active | Active | Activity [19]: Active
3 | CCCCCCCCCCCCCC[C@@H](O)[C@@H](O)[C@H](CO[C@H]1O[C@H](CO)[C@H](O)[C@H](O)[C@H]1O)NC(=O)CCCCCCCCCc1ccccc1 | 4.2 | 3.4 | 2.3 | 1.4 | 2.1 | 3.4 | 1.5 | 2.2 | 5.6 | 1.8 | 3.4 | 2.3 | 3.2 | 1.6 | 1.4 | 1.6 | Active | Active | Activity [20]: Active
4 | CCCCCCCCCCCCCCC[C@@H](O)[C@H](CO[C@H]1O[C@H](C(=O)O)[C@H](O)[C@H](O)[C@H]1O)NC(=O)CCCCCCCCCCCCC | 2.4 | 1.3 | 1.7 | 1.9 | 2.4 | 3.5 | 1.7 | 2.3 | 5.5 | 1.7 | 2.9 | 2 | 2.9 | 2.3 | 1.7 | 2 |  | Active | Activity [20]: Active; Activity [21]: 3.1; Activity [22]: 2; Activity [23]: 17.2; Activity [24]: 1.2; Activity [25]: 1.9; Activity [26]: 0.9; Activity [27]: 1.4; Activity [28]: 5.6; Activity [29]: 7.6; Activity [30]: 6; Activity [31]: 2.8; Activity [32]: 4.9; Activity [33]: 26.8; Activity [34]: 1.7; Activity [35]: 1.1; Activity [36]: 2.3
5 | CCCCCCCCCCCCCC[C@@H](O)[C@@H](O)[C@H](CO[C@H]1O[C@H](CO)[C@H](O)[C@H](O)[C@H]1O)NC(=O)CCc1ccc(C(F)(F)F)cc1 | 2.8 | 1.5 | 1.7 | 1.9 | 1.7 | 3.4 | 1.4 | 2.4 | 3.3 | 1.6 | 3.5 | 2.1 | 2.4 | 2.3 | 1.7 | 2.1 |  |  | 
6 | CCCCCCCCCCCCCC[C@@H](O)[C@@H](O)[C@H](CO[C@H]1O[C@H](CO)[C@H](O)[C@H](O)[C@H]1O)NC(=O)CCCc1ccccc1 | 2.1 | 1.4 | 1.2 | 1.4 | 1.5 | 3.2 | 1 | 1.6 | 3.3 | 1.8 | 2.8 | 2.2 | 1.9 | 1.6 | 1.3 | 1.6 |  |  | 
7 | CCCCCCCCCCCCCCCCCCCCCCCCCC(=O)N[C@@H](CS[C@H]1O[C@H](CO)[C@H](O)[C@H](O)[C@H]1O)[C@H](O)[C@H](O)CCCCCCCCCCCCCC | 1.3 | 1.2 | 1 | 1.7 | 1.5 | 1.5 | 1.4 | 1.9 | 2.5 | 1.1 | 1.6 | 1.8 | 2.1 | 1.5 | 0.6 | 1.6 |  |  | 
8 | CCCCCCCCCCCCCCCCCCCCCCCCCC(=O)N[C@@H](CO[C@@H]1O[C@H](CO)[C@H](O)[C@H](OS(=O)(=O)[O-])[C@H]1O)[C@H](O)[C@H](O)CCCCCCCCCCCCCC.[Na+] | 2.2 | 1.6 | 1.6 | 1.8 | 1.5 | 3.2 | 1.5 | 1.9 | 3.7 | 2.3 | 4.1 | 2.2 | 2.9 | 1.9 | 1.8 | 2.4 |  |  | 
